Measured values: ChEMBL document CHEMBL1275388, “Discovery and synthesis of novel luteolin derivatives as DAT agonists” (Bioorg Med Chem, 2010)

Target: Sodium-dependent dopamine transporter (Rattus norvegicus, UniProt P23977)
Assay: Agonist activity at rat DAT expressed in CHO cells
Format: functional, cell-based
Procedure, shortened: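 CHO cell lines constructed to stably express DAT were used to measure DAT agonistic activity, reported as EC50.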

Sodium-dependent dopamine transporter, sequence (P23977 whole entry): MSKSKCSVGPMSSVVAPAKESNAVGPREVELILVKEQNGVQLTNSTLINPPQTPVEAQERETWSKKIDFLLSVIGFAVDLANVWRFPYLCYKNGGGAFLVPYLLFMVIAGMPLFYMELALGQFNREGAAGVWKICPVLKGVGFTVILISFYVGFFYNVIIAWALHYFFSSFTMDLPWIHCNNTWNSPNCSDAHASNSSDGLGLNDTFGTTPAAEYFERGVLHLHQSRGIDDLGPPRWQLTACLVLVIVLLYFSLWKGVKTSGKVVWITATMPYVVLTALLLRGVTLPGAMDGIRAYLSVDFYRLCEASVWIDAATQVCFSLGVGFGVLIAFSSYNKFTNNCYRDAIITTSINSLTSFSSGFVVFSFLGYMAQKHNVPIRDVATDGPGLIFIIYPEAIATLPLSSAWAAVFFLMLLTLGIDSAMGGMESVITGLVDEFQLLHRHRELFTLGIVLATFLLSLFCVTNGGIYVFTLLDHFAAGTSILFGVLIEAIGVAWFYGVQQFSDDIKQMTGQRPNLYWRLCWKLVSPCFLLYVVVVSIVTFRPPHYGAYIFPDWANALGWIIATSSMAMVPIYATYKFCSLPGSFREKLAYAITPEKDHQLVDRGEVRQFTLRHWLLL

| Structure (SMILES) | EC50 [µM] |
| --- | --- |
| Cc1ccc(C(=O)Oc2cc(O)cc3oc(-c4ccc(O)c(O)c4)cc(=O)c23)cc1 | 6.92 |
| COc1cc(O)cc2oc(-c3ccc(O)c(O)c3)cc(=O)c12 | 4.35 |
| CCOc1cc(-c2cc(=O)c3c(O)cc(O)cc3o2)ccc1O | 12.9 |
| O=c1cc(-c2ccc(O)c(O)c2)oc2cc(O)cc(O)c12 [LUTEOLIN] | 1.45 |
| CC(C)COc1cc(O)cc2oc(-c3ccc(O)c(O)c3)cc(=O)c12 | 4.8 |
| CC(C)Oc1cc(O)cc2oc(-c3ccc(O)c(O)c3)cc(=O)c12 | 5.43 |
| CCCCCCOc1cc(O)cc2oc(-c3ccc(O)c(O)c3)cc(=O)c12 | 4.58 |
| CCCCCCCCCCOc1cc(O)cc2oc(-c3ccc(O)c(O)c3)cc(=O)c12 | 33 |
| CC(C)CCOc1cc(O)cc2oc(-c3ccc(O)c(O)c3)cc(=O)c12 | 3.43 |
| CCC(=O)Oc1cc(O)cc2oc(-c3ccc(O)c(O)c3)cc(=O)c12 | 31 |
| CCCCCCCCOc1cc(O)cc2oc(-c3ccc(O)c(O)c3)cc(=O)c12 | 16.5 |
| O=C(Oc1cc(O)cc2oc(-c3ccc(O)c(O)c3)cc(=O)c12)c1ccccc1 | 11.2 |
| CCCCCCCC(=O)Oc1cc(O)cc2oc(-c3ccc(O)c(O)c3)cc(=O)c12 | 8.56 |
| CC(=O)Oc1cc(O)cc2oc(-c3ccc(O)c(O)c3)cc(=O)c12 | 5.37 |

More lines, now with the values ahead:

| EC50 [µM] | Structure (SMILES) |
| --- | --- |
| 1.82 | CCCC(=O)Oc1cc(O)cc2oc(-c3ccc(O)c(O)c3)cc(=O)c12 |
| 0.869 | CCCCC(=O)Oc1cc(O)cc2oc(-c3ccc(O)c(O)c3)cc(=O)c12 |
| 3.07 | CCCOc1cc(O)cc2oc(-c3ccc(O)c(O)c3)cc(=O)c12 |
| 2.4 | CCCCOc1cc(O)cc2oc(-c3ccc(O)c(O)c3)cc(=O)c12 |
| 1.69 | CCCC(=O)Oc1cc(O)c2c(=O)cc(-c3ccc(O)c(O)c3)oc2c1 |
| 2.21 | CCOc1cc(O)cc2oc(-c3ccc(O)c(O)c3)cc(=O)c12 |
| 1.38 | CC(C)C(=O)Oc1cc(O)c2c(=O)cc(-c3ccc(O)c(O)c3)oc2c1 |
| 1.7 | CCC(=O)Oc1cc(O)c2c(=O)cc(-c3ccc(O)c(O)c3)oc2c1 |
| 0.046 | CC(C)C(=O)Oc1cc(O)cc2oc(-c3ccc(O)c(O)c3)cc(=O)c12 |
| 3.42 | COc1cc(OC)c2c(=O)cc(-c3ccc(O)c(O)c3)oc2c1 |
| 2.59 | O=c1cc(-c2ccc(O)c(O)c2)oc2cc(O)cc(OCCCCc3ccccc3)c12 |
| 2.71 | CC(C)CCC(=O)Oc1cc(O)cc2oc(-c3ccc(O)c(O)c3)cc(=O)c12 |
